The values below come from ChEMBL document CHEMBL4257564, “Rational Design, Synthesis, and Pharmacological Characterization of Novel Ghrelin Receptor Inverse Agonists as Potential Treatment against Obesity-Related Metabolic Diseases” (J Med Chem, 2018).

Structures are written as SMILES.

For data set [1], the target named is T1, Growth hormone secretagogue receptor type 1 (Homo sapiens, UniProt Q92847). Kind of data set: Antagonist activity at recombinant human GHSR1a expressed in HEK293 cells assessed as inhibition of ghrelin-induced intracellular calcium release incubated for 20 secs and measured after 2 mins by FLIPR assay. Format: functional, cell-based. A digest of the protocol:
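HEK293/GHSR1a cells were dye-loaded for 30-60 min. Compounds and 10 nM ghrelin were added at t = 20 s, with a 15 min compound preincubation described. Calcium response was read for 2 min. IC50 was taken from dose-response fits of the reduction in ghrelin response; mean of at least two independent runs done in triplicate.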
In general terms: Calcium flux is commonly read through the fluorescence of an indicator in the cells.

Data set [2] deals with T1, Growth hormone secretagogue receptor type 1. The data set can be described thus: Inverse agonist at recombinant human GHSR1a expressed in HEK293 cells assessed as decrease in IP1 accumulation after 1 hr by IP1-d2-based HTRF assay. As to conditions: read-out: EC50. Format: functional, cell-based. A digest of the protocol: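 HEK293 cells stably expressing human GHSR1a were seeded on Matrigel in complete DMEM for 18–22 h at 37 °C, 5% CO2. Compound in stimulation buffer was applied for 1 h at 37 °C. IP1-d2 and Tb-cryptate were then added for 1 h at room temperature, with HTRF read at 620/665 nm. Mean of at least two independent runs in triplicate.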
Background: TR-FRET usually uses a lanthanide donor and a delayed reading to cut background.

Data set [3] can be described thus: Clearance in rat liver microsomes at 0.625 uM preincubated for 5 mins followed by NADPH addition and measured after 60 mins by LC-MS/MS analysis. The format is ADME, microsome. The settings on record: read-out: CLH. In outline:
(§1)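 Liver microsomes (0.625 mg/mL protein) in 50 mM potassium phosphate pH 7.4 with 0.625 µM test item, prewarmed 5 min at 37 °C. Reaction started with NADPH (5 mM solution). Samples taken at 0, 5, 15, 30 and 60 min into cold MeCN with internal standard, analysed by LC-MS/MS. Intrinsic clearance derived by the half-life approach.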

The nature of data set [4]: Clearance in dog liver microsomes at 0.625 uM preincubated for 5 mins followed by NADPH addition and measured after 60 mins by LC-MS/MS analysis. The format is ADME, Canis lupus familiaris, microsome. As to conditions: read-out: CLH. A digest of the protocol:
as §1
For orientation: Microsomes from liver hold many membrane-bound enzymes, among them those of drug oxidation.

Data set [5] is described as follows: Half life in rat at 3 mg/kg, iv after 24 hrs by LC-MS/MS analysis. Format: ADME, organism-based. The settings on record: in vivo. In outline:
(§2)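 Rats given 3 mg/kg i.v. via tail vein, in 2% DMSO/50% of 40% HP-β-CD. EDTA plasma sampled at 0.08–24 h and analysed by LC-MS/MS, calibration range 5-5000 ng/mL.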

Data set [6] can be described thus: Volume of distribution in rat at 3 mg/kg, iv after 24 hrs by LC-MS/MS analysis. Format: ADME, organism-based. As to conditions: in vivo. In outline:
as §2

Data set [7] can be described thus: Ratio of drug level in brain to plasma of rat at 3 mg/kg, iv after 2 hrs by LC-MS/MS analysis. The format is ADME, organism-based. As to conditions: read-out: BPR. In outline:
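Rats given 3 mg/kg i.v. Brain collected 2 h post-dose after CO2 euthanasia and homogenized in 5 volumes of PBS pH 7.4. Brain and plasma levels measured by LC-MS/MS; ratio taken from the 2 h concentrations.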

The nature of data set [8]: Oral bioavailability in rat at 3 mg/kg via gavage by LC-MS/MS analysis. The format is ADME, organism-based. As to conditions: in vivo. In outline: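 Rats given 3 mg/kg by oral gavage as a suspension in 2% DMSO/98% of 0.5% CMC. EDTA plasma sampled at 0.25–24 h and analysed by LC-MS/MS. Bioavailability estimated against the 3 mg/kg i.v. arm.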
Data set [9] can be described thus: Protein binding in human plasma at 1 uM after 6 hrs by equilibrium dialysis. Format: ADME, cell-free. The settings on record: read-out: PPB. In outline:
(§3)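 Compound spiked at 1.0 µM final (0.5% DMSO) into plasma. Equilibrium dialysis against DPBS pH 7.4 across a 12–14 kD membrane for 6 h at 37 °C, in triplicate. Buffer-only controls used for nonspecific binding. Unbound fraction = acceptor/donor concentration by LC-MS/MS; reported as % bound.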

Data set [10] is described as follows: Protein binding in dog plasma at 1 uM after 6 hrs by equilibrium dialysis. The format is ADME, cell-free, Canis lupus familiaris. As to conditions: read-out: PPB. A digest of the protocol:
as §3

A short description of data set [11]: Protein binding in mouse plasma at 1 uM after 6 hrs by equilibrium dialysis. As to conditions: read-out: PPB (converted). Format: ADME, cell-free. A digest of the protocol: as §3
The subject of data set [12] is Mus musculus. The data set can be described thus: Anti-obesity activity in C57BL/6J mouse assessed as inhibition of anamorelin-induced increase in food intake by measuring cumulative food intake at 10 mg/kg, ip pretreated for 10 mins followed by anamorelin addition and measured after 1 hr post dose (reference value: 0.63 +/- 0.04 g). The format is functional. A digest of the protocol: (§4)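 Male C57BL/6J mice (18–22 g at arrival), fed ad libitum. Dosed 10 mg/kg i.p. at t = 0 in 10% DMAC/6% Solutol HS 15/84% PBS, then anamorelin 30 mg/kg p.o. (0.5% CMC) at 10 min. Cumulative food intake recorded at 1, 2, 4, 8 and 24 h; n=6 per group; mean ± SEM; ANOVA with Dunnett test versus vehicle+anamorelin.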

In data set [13] the test system is Mus musculus. Kind of data set: Anti-obesity activity in C57BL/6J mouse assessed as inhibition of anamorelin-induced increase in food intake by measuring cumulative food intake at 10 mg/kg, ip pretreated for 10 mins followed by anamorelin addition and measured after 2 hrs post dose (reference value: 1.37 +/- 0.05 g). The format is functional. In outline:
as §4

Data set [14] relates to Mus musculus. Kind of data set: Anti-obesity activity in C57BL/6J mouse assessed as inhibition of anamorelin-induced increase in food intake by measuring cumulative food intake at 10 mg/kg, ip pretreated for 10 mins followed by anamorelin addition and measured after 4 hrs post dose (reference value: 2.09 +/- 0.08 g). Format: functional. In outline: as §4
For data set [15], the system named is Mus musculus. Kind of data set: Anti-obesity activity in C57BL/6J mouse assessed as inhibition of anamorelin-induced increase in food intake by measuring cumulative food intake at 10 mg/kg, ip pretreated for 10 mins followed by anamorelin addition and measured after 8 hrs post dose (reference value: 2.97 +/- 0.09 g). Format: functional. A digest of the protocol:
as §4

Data set [16] concerns Mus musculus. The data set can be described thus: Anti-obesity activity in C57BL/6J mouse assessed as inhibition of anamorelin-induced increase in food intake by measuring cumulative food intake at 10 mg/kg, ip pretreated for 10 mins followed by anamorelin addition and measured after 24 hrs post dose (reference value: 8.31 +/- 0.2 g). Format: functional. In outline: as §4

Data set [17] deals with Mus musculus. Kind of data set: Anti-obesity activity in C57BL/6J mouse assessed as inhibition of anamorelin-induced increase in food intake by measuring cumulative food intake at 30 mg/kg, po pretreated for 10 mins followed by anamorelin addition and measured after 1 hr post dose (reference value: 0.63 +/- 0.04 g).
The subject of data set [18] is Mus musculus. The data set can be described thus: Anti-obesity activity in C57BL/6J mouse assessed as inhibition of anamorelin-induced increase in food intake by measuring cumulative food intake at 30 mg/kg, po pretreated for 10 mins followed by anamorelin addition and measured after 2 hrs post dose (reference value: 1.37 +/- 0.05 g).
Data set [19] has as its system Mus musculus. The data set can be described thus: Anti-obesity activity in C57BL/6J mouse assessed as inhibition of anamorelin-induced increase in food intake by measuring cumulative food intake at 30 mg/kg, po pretreated for 10 mins followed by anamorelin addition and measured after 8 hrs post dose (reference value: 2.97 +/- 0.09 g).
The subject of data set [20] is Mus musculus. The data set can be described thus: Anti-obesity activity in C57BL/6J mouse assessed as inhibition of anamorelin-induced increase in food intake by measuring cumulative food intake at 30 mg/kg, po pretreated for 10 mins followed by anamorelin addition and measured after 24 hrs post dose (reference value: 8.31 +/- 0.2 g).

T1 sequence (Q92847 whole entry): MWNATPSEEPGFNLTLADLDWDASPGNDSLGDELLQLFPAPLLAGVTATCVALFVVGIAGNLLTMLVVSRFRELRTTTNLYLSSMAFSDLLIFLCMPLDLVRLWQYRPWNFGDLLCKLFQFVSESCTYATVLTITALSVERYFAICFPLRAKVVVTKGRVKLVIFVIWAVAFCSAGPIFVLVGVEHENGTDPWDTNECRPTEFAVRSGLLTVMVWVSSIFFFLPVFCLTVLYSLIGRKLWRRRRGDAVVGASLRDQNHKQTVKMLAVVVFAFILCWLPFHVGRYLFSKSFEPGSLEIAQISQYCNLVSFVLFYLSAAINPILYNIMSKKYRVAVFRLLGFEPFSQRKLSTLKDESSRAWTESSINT

A word on the IC50: it is the concentration needed to halve the response being measured. A word on the EC50: it is the midpoint of the concentration-response curve. As a reminder, the half-life is how long it takes for the measured level to halve. A word on the Vd: it is the apparent volume that relates the amount in the body to the concentration in plasma or blood. What is called bioavailability is dose-corrected exposure relative to a reference, in per cent. Read a high bioavailability as good availability. Regarding `Cc1cc(-c2ccc3c(c2)CC[C@H]3N2CCC(N(C)C(=O)N[C@@H](C)c3ccc(C#CC4CC4)c(Cl)c3Cl)CC2)ncn1`, the IC50 in [1] was 0.0682 µM. Moreover, the EC50 in data set [2] worked out at 0.0294 µM. Moreover, the results for the microsomal CLint at 0.625 µM in data set [3] and in [4] were 57.8 µL/min/mg and 52.2 µL/min/mg, respectively. This compound also showed a half-life in [5] of 6.49 h. Moreover, the Vd in [6] came to 8.48 L/kg. Besides, the Kp at 2 h in data set [7] stood at 1.86. In data set [8], this compound gave a bioavailability of 27%. Further, the figures for the fraction unbound at 6 h, 1 µM in data set [9], in [10] and in data set [11] were 0.0001, 0.0001 and 0.0002, respectively. Moreover, the Activity in the data set on Mus musculus [12] is on record as 0.13 g; with Mus musculus [13], 0.56 g; with Mus musculus [14] it was 1.66 g; in the data set on Mus musculus [15], 2.78 g; with Mus musculus [16], 7.63 g; in the data set with Mus musculus [17], 0.22 g. Also, the Activity is reported as 0.86 g in the data set on Mus musculus [18], 1.8 g in the data set with Mus musculus [19] and 7.42 g with Mus musculus [20].
